Results as given in ChEMBL document CHEMBL1145009 (J Med Chem, 2003).

Legend:
[1] = (§1) Tested for oral absorption in Cynomolgus Monkey at the dose of 10 mg/kg, activity expressed as area under curve (AUC); type: ADME, organism-based, Macaca fascicularis; design: dose 10 mg/kg, route oral; conditions: in vivo
Method in brief: (§2)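 Single oral dose of 10 mg/kg as suspension in 0.5% methylcellulose to female cynomolgus monkeys (4–8 years, n = 3). Forearm-vein heparin plasma taken at 1, 3 and 6 h, deproteinized with 5% acetonitrile/0.05% TFA, compound measured by reverse-phase HPLC with UV detection at 320 nm.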

[2] = Tested for oral absorption in Cynomolgus Monkey at the dose of 10 mg/kg, activity expressed as Cmax; type: ADME, organism-based, Macaca fascicularis; design: dose 10 mg/kg, route oral; conditions: in vivo; method in brief: as §2
[3] = Tested for oral absorption in Cynomolgus Monkey at the dose of 10 mg/kg, activity expressed as Tmax (time required for Cmax); type: ADME, organism-based, Macaca fascicularis; design: dose 10 mg/kg, route oral; conditions: in vivo; method in brief: as §2
[4] = molecular target: T1, Gonadotropin-releasing hormone receptor (Homo sapiens, UniProt P30968); test: Antagonist concentration required to inhibit specific binding of [125I]leuprorelin to human luteinizing releasing hormone receptor in cloned chinese hamster ovary (CHO) cells.; type: cell-based
T1 sequence (P30968 whole entry): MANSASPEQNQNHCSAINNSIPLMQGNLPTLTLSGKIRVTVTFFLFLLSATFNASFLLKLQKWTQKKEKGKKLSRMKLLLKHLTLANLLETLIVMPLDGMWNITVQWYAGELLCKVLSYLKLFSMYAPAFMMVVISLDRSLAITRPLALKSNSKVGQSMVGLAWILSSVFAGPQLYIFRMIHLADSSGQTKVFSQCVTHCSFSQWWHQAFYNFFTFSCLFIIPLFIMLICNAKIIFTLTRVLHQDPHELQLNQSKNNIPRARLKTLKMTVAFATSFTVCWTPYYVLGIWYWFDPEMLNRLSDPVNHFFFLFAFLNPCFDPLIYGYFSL

[5] = Tested for plasma LH concentration in Castarted male Cynomolgus monkeys for oral administration at the dose of 10 mg/kg after 24 h; type: functional, Cercopithecidae
Method in brief: (§3)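 Male cynomolgus monkeys (4–9 years), castrated more than 6 months earlier and chair-restrained, given 10 mg/kg orally (3 mL/kg, n = 3) in 0.5% methylcellulose with 1.2% citric acid; vehicle group n = 3. Femoral-vein heparin plasma taken at 0–48 h; LH measured by mouse testicular cell bioassay. Mean ± SEM, also as % of 0 h value.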

[6] = Tested for plasma LH concentration in Castarted male Cynomolgus monkeys for oral administration at the dose of 30 mg/kg after 48 h; type: functional, Cercopithecidae
Method in brief: (§4)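 Castrated (more than 6 months) male cynomolgus monkeys aged 4–9 years, chair-restrained, dosed orally at 30 mg/kg (3 mL/kg, n = 3) as suspension in 0.5% methylcellulose/1.2% citric acid; vehicle controls n = 3. Plasma LH from femoral-vein samples through 48 h, assayed by bioassay with mouse testicular cells; mean ± SEM and % of pretreatment.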

[7] = Tested for plasma LH concentration in Castarted male Cynomolgus monkeys for oral administration at the dose of 30 mg/kg after 4 h; type: functional, Cercopithecidae; method in brief: as §4
[8] = Tested for plasma LH concentration in Castarted male Cynomolgus monkeys for oral administration at the dose of 10 mg/kg after 48 h; type: functional, Cercopithecidae; method in brief: as §3
[9] = Tested for plasma LH concentration in Castarted male Cynomolgus monkeys for oral administration at the dose of 10 mg/kg after 8 h; type: functional, Cercopithecidae; method in brief: as §3
[10] = Tested for plasma LH concentration in Castarted male Cynomolgus monkeys for oral administration at the dose of 30 mg/kg after 0 h; type: functional, Cercopithecidae; method in brief: as §4
[11] = Tested for plasma LH concentration in Castarted male Cynomolgus monkeys for oral administration at the dose of 10 mg/kg after 4 h; type: functional, Cercopithecidae; method in brief: as §3
[12] = Tested for plasma LH concentration in Castarted male Cynomolgus monkeys for oral administration at the dose of 30 mg/kg after 8 h; type: functional, Cercopithecidae; method in brief: as §4
[13] = Tested for plasma LH concentration in Castarted male Cynomolgus monkeys for oral administration at the dose of 10 mg/kg after 0 h; type: functional, Cercopithecidae; method in brief: as §3
[14] = Tested for plasma LH concentration in Castarted male Cynomolgus monkeys for oral administration at the dose of 30 mg/kg after 24 h; type: functional, Cercopithecidae; method in brief: as §4
[15] = Tested for plasma LH concentration in Castarted male Cynomolgus monkeys for oral administration at the dose of 30 mg/kg after 2 h; type: functional, Cercopithecidae; method in brief: as §4
[16] = Tested for plasma LH concentration in Castarted male Cynomolgus monkeys for oral administration at the dose of 10 mg/kg after 2 h; type: functional, Cercopithecidae; method in brief: as §3
Cynomolgus monkey = test: as §1; type: ADME, organism-based, Macaca fascicularis; design: dose 10 mg/kg, route oral; conditions: in vivo; method in brief: as §2

Q: With `CCNC(=O)Nc1ccc(-c2sc3c(c2CN(C)Cc2ccccc2)c(=O)n(-c2ccccc2)c(=O)n3Cc2c(F)cccc2F)cc1` as the molecule, how does the AUC [1] read?
A: 0.27 µM·h

Q: And the Cmax [2]?
A: 63 nM

Q: What about the Tmax [3] of the same molecule?
A: 3 h

Q: For `CNC(=O)Nc1ccc(-c2sc3c(c2CN(C)Cc2ccccc2)c(=O)n(-c2ccccc2)c(=O)n3Cc2c(F)cccc2F)cc1`, which IC50 [4] is on record?
A: 0.1 nM

Q: Which IC50 [4] does the source give for `COc1ccc(-c2sc3c(c2CN(C)Cc2ccccc2)c(=O)n(CC(C)C)c(=O)n3Cc2c(F)cccc2F)cc1` here?
A: 400 nM

Q: For `COc1ccc(-c2sc3c(c2CN(C)Cc2ccccc2)c(=O)n(-c2cccc(OC)c2)c(=O)n3Cc2c(F)cccc2F)cc1`, which IC50 [4] is on record?
A: 20 nM

Q: For `CONC(=O)Nc1ccc(-c2sc3c(c2CN(C)Cc2ccccc2)c(=O)n(-c2ccccc2)c(=O)n3Cc2c(F)cccc2F)cc1` [SUFUGOLIX], which LH concentration [5] is on record?
A: 0.18 mU ml-1

Q: What about the LH concentration [6] of the same molecule?
A: 0.71 mU ml-1

Q: What about the LH concentration [7] of the same molecule?
A: 0.25 mU ml-1

Q: What about the LH concentration [8] of the same molecule?
A: 0.76 mU ml-1

Q: What about the LH concentration [9] of the same molecule?
A: 0.19 mU ml-1

Q: And the LH concentration [10]?
A: 0.91 mU ml-1

Q: And the LH concentration [11]?
A: 0.37 mU ml-1

Q: And the LH concentration [12]?
A: 0.13 mU ml-1

Q: And the LH concentration [13]?
A: 1.01 mU ml-1

Q: And the AUC [1]?
A: 0.85 µM·h

Q: And the LH concentration [14]?
A: 0.1 mU ml-1

Q: And the Cmax [2]?
A: 210 nM

Q: And the LH concentration [15]?
A: 0.55 mU ml-1

Q: What about the Tmax [3] of the same molecule?
A: 6 h

Q: And the LH concentration [16]?
A: 0.74 mU ml-1

Q: For `COc1ccc(-c2sc3c(c2CN(C)Cc2ccccc2)c(=O)n(-c2ccc(OC)cc2)c(=O)n3Cc2c(F)cccc2F)cc1`, which IC50 [4] is on record?
A: 30 nM

Q: Which IC50 [4] does the source give for `COc1cccc(-n2c(=O)c3c(CN(C)Cc4ccccc4)c(-c4ccc(N)cc4)sc3n(Cc3c(F)cccc3F)c2=O)c1` here?
A: 1 nM

Q: Which IC50 [4] does the source give for `COc1ccc(-c2sc3c(c2CN(C)Cc2ccccc2)c(=O)n(Cc2ccccc2)c(=O)n3Cc2c(F)cccc2F)cc1` here?
A: 400 nM

Q: Which IC50 [4] does the source give for `COc1ccc(-c2sc3c(c2CN(C)Cc2ccccc2)c(=O)n(-c2cccc(Cl)c2)c(=O)n3Cc2c(F)cccc2F)cc1` here?
A: 200 nM

Q: For `CN(Cc1ccccc1)Cc1c(-c2ccc(NC(=O)NO)cc2)sc2c1c(=O)n(-c1ccccc1)c(=O)n2Cc1c(F)cccc1F`, which IC50 [4] is on record?
A: 0.4 nM

Q: For `COc1cccc(-n2c(=O)c3c(CN(C)Cc4ccccc4)c(-c4ccc([N+](=O)[O-])cc4)sc3n(Cc3c(F)cccc3F)c2=O)c1`, which IC50 [4] is on record?
A: 20 nM

Q: Which IC50 [4] does the source give for `COc1ccc(-c2sc3c(c2CN(C)Cc2ccccc2)c(=O)n(C2CCCCC2)c(=O)n3Cc2c(F)cccc2F)cc1` here?
A: 700 nM

Q: With `COc1ccc(-c2sc3c(c2CN(C)Cc2ccccc2)c(=O)n(-c2ccccc2Cl)c(=O)n3Cc2c(F)cccc2F)cc1` as the molecule, how does the IC50 [4] read?
A: 80 nM

Q: With `CCC(=O)Nc1ccc(-c2sc3c(c2CN(C)Cc2ccccc2)c(=O)n(-c2cccc(OC)c2)c(=O)n3Cc2c(F)cccc2F)cc1` as the molecule, how does the IC50 [4] read?
A: 0.2 nM

Q: For `COc1ccc(-c2sc3c(c2CN(C)Cc2ccccc2)c(=O)n(-c2ccc(Cl)cc2)c(=O)n3Cc2c(F)cccc2F)cc1`, which IC50 [4] is on record?
A: 200 nM

Q: With `CC(C)NC(=O)Nc1ccc(-c2sc3c(c2CN(C)Cc2ccccc2)c(=O)n(-c2ccccc2)c(=O)n3Cc2c(F)cccc2F)cc1` as the molecule, how does the IC50 [4] read?
A: 0.2 nM

Q: With `COc1ccc(-c2sc3c(c2CN(C)Cc2ccccc2)c(=O)n(-c2ccccc2)c(=O)n3Cc2c(F)cccc2F)cc1` as the molecule, how does the IC50 [4] read?
A: 50 nM

Q: With `COc1ccc(-c2sc3c(c2CN(C)Cc2ccccc2)c(=O)n(-c2ccccc2OC)c(=O)n3Cc2c(F)cccc2F)cc1` as the molecule, how does the IC50 [4] read?
A: 200 nM

Q: With `CCONC(=O)Nc1ccc(-c2sc3c(c2CN(C)Cc2ccccc2)c(=O)n(-c2ccccc2)c(=O)n3Cc2c(F)cccc2F)cc1` as the molecule, how does the IC50 [4] read?
A: 0.2 nM

Q: Which IC50 [4] does the source give for `CC(C)C(=O)Nc1ccc(-c2sc3c(c2CN(C)Cc2ccccc2)c(=O)n(-c2ccccc2)c(=O)n3Cc2c(F)cccc2F)cc1` here?
A: 0.4 nM

Q: For `CN(Cc1ccccc1)Cc1c(-c2ccc(NC(=O)c3ccccc3)cc2)sc2c1c(=O)n(-c1ccccc1)c(=O)n2Cc1c(F)cccc1F`, which IC50 [4] is on record?
A: 1 nM

Q: Which IC50 [4] does the source give for `CCC(=O)N(C)c1ccc(-c2sc3c(c2CN(C)Cc2ccccc2)c(=O)n(-c2cccc(OC)c2)c(=O)n3Cc2c(F)cccc2F)cc1` here?
A: 20 nM

Q: With `CCC(=O)Nc1ccc(-c2sc3c(c2CN(C)Cc2ccccc2)c(=O)n(-c2ccccc2)c(=O)n3Cc2c(F)cccc2F)cc1` as the molecule, how does the AUC (Cynomolgus monkey) read?
A: 2.5 µM·h

Q: And the Cmax [2]?
A: 630 nM

Q: And the Tmax [3]?
A: 3 h

Q: Which IC50 [4] does the source give for `CC(C)ONC(=O)Nc1ccc(-c2sc3c(c2CN(C)Cc2ccccc2)c(=O)n(-c2ccccc2)c(=O)n3Cc2c(F)cccc2F)cc1` here?
A: 0.6 nM

Q: Which IC50 [4] does the source give for `COc1cccc(-n2c(=O)c3c(CN(C)Cc4ccccc4)c(-c4ccc(NC(=O)C(C)C)cc4)sc3n(Cc3c(F)cccc3F)c2=O)c1` here?
A: 0.3 nM
